# TRPC6 activator – activators of mouse TRPC6 channel | B-score at 10 µM | HEK293-TRPC6 membrane potential dye fluorescence; active compounds read high | Q61143 | 0.13% of 310,000 active;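 active means B-score of the integrated fluorescence ratio above library mean plus 3 SD, and starting fluorescence ratio within library mean plus 5 SD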;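 further: higher score means more depolarization so channel activation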
# Kir21 inh – Kir2.1 (mouse) channel inhibition | P35561 | HEK293-Kir2.1, FluxOR thallium flux fluorescence; active compounds read low | B-score at 10 µM | 0.85% of 310,000 active;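 active means fluorescence ratio B-score at or below minus 3 SD of library scores, with starting-brightness B-score within 2 SD, cut at about -4.2 in these data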;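 further: channel flux triggered by added potassium and thallium sulfate stimulus; B-score of peak minus minimum fluorescence over baseline after thallium stimulus; more negative B-score means stronger Kir2.1 block with less thallium influx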
# TRPC4 act – opens the mouse TRPC4 cation channel; Q9QUQ5; B-score at 10 µM; HEK293 TRPC4beta/mu-opioid, Fluo4 calcium fluorescence; active compounds read high; 0.49% of 310,000 active;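 active means B-score above 5 SD of library B-scores, and initial fluorescence ratio not above library mean plus 5 SD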;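 further: positive B-score marks a calcium rise read as TRPC4 activation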
#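 Assay system – TRPC4beta and mu-opioid receptor HEK293 stable cells · Measured by – Fluo4 fluorescence, kinetic · Schedule – dye loading 45 min room temperature, 110 s kinetic read · Read-out – B-scored integrated calcium fluorescence ratio · Controls – buffer and maximal DAMGO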
# TRPC4 PAM – TRPC4 (mouse) allosteric potentiation | Q9QUQ5 | HEK293 TRPC4beta/mu-opioid, DAMGO EC20, Fluo-4 Ca2+ flux; active compounds read high | B-score at 10 µM | 0.42% of 310,000 active;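 active means B-score of calcium response area above 5 SD of library B-scores, with initial fluorescence ratio within 5 SD of library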;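 further: B-score of integrated fluorescence ratio over time as area under calcium response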
# TRPC6 inhibitor – mouse TRPC6 channel inhibition | HEK293-TRPC6, membrane potential dye, ACh-evoked depolarization; active compounds read low | B-score at 10 µM | 1.1% of 310,000 active;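 active means B-score under library mean minus 3 SD, initial fluorescence not abnormally high, positive integrated signal ratio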;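 further: B-score derived from integrated fluorescence ratio over the kinetic read; more negative B-score means stronger inhibition of depolarization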
# TRPC4 inh – inhibitors of mouse TRPC4 channel. Q9QUQ5. HEK293 TRPC4beta/mu-opioid, DAMGO-evoked Fluo4 calcium flux; active compounds read low. B-score at 10 µM. 0.39% of 300,000 active;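 active means B-score over 3 SD under the library average, no early fluorescence shift, positive overall ratio signal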
#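 test system = HEK293 cells with stable TRPC4beta plus mu-opioid receptor expression | detection = Fluo4 Ca2+ flux fluorescence | read-out = integrated fluorescence ratio relative to baseline, converted to per-well B score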
# hERG inh – hERG (human) inhibition as Kir2.1 counter-screen; shares compounds with Kir21 inh; hERG-expressing cells, thallium flux; inhibition, % at 10 µM; 20% of 320 active;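 further: host cells are CHO cells stably expressing hERG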
# KCNK9 inh – tests whether Kir2.1 inhibitors also affect human KCNK9 | shares compounds with Kir21 inh | KCNK9-expressing cells, ion flux inhibition | 5% of 320 active | inhibition, % at 10 µM | AID 2329
# Kir2-1 patch inh – inhibitors of mouse Kir2.1 potassium channel. AID 463252. 71% of 320 active. inhibition, % at 25 µM. Kir2.1 cells, automated patch-clamp current inhibition. shares compounds with Kir21 inh
# * hit, by the source's call; i = inactive; / = not tested or not shown. Sampled rows, rich in hits. Any-hit rate of the full collection: about 2.9%. Unless noted, how the calls were made is not given here.
SMILES,TRPC6 activator,Kir21 inh,TRPC4 act,TRPC4 PAM,TRPC6 inhibitor,TRPC4 inh,hERG inh,KCNK9 inh,Kir2-1 patch inh
Cc1ccc(-c2csc(N(Cc3ccccc3)C(=O)COc3ccccc3)n2)cc1,i,0.69,i,i,i,i,/,/,/
COc1ccc(CCN2CCCC(CN(C)Cc3cccc(OC)c3)C2)cc1 (centres undefined),i,-9.5*,i,i,i,i,i,i,37%*
CCOc1ccc(N=c2cc(-c3ccc(OC)cc3)oc3ccccc23)cc1,i,1.2,i,i,i,i,/,/,/
CCc1nc(SCc2ccccn2)c2c(=O)n(C)c(=O)n(C)c2n1,i,0.29,i,i,i,i,/,/,/
O=C1CC(c2ccccc2)CC(O)=C1C=NCCCN1CCOCC1 (centres undefined),i,0.21,i,i,i,i,/,/,/
CCOC(=O)C(=CNc1ccc(NC2=NCC(C)(C)S2)cc1)C(=O)OCC,i,-7*,i,i,i,i,i,i,22%*
CCn1cc(C(=O)NCCc2ccccc2)c(=O)c2cc(S(=O)(=O)N(C)C)ccc21,i,3.5,i,i,i,i,i,i,i
COc1ccc(CNCc2ccc(OC)c3ccccc23)cc1,i,-14*,i,i,i,i,i,i,8.1%*
CCc1cc(-c2n[nH]c(C)c2-c2nc(C)cs2)c(O)cc1OC,i,-11*,i,i,i,i,i,i,6.3%*
CCNCc1cc(Cl)c(OCc2ccccc2)c(OCC)c1,i,-7*,i,i,i,i,i,i,47%*
CCS(=O)(=O)N1CCC(NC(=O)C(Cc2cc(OC)ccc2OC)NC(C)=O)CC1 (centres undefined),i,1.9,i,i,i,i,i,i,i
O=C(/C=C/c1ccccc1)N/C(=C/c1ccccc1)C(=O)NCCCO,i,0.59,i,i,i,i,/,/,/
Cc1c(Br)cc(C(=O)OC2CCN(C)CC2)c(C)c1C,i,-10*,i,i,i,i,i,i,45%*
CCc1ccc(S(=O)(=O)NCCOc2cccc3cccnc23)cc1,i,-7*,i,i,i,i,i,i,i
Cc1ccc(-n2nc3cc(C)c(N)cc3n2)cc1,i,1.2,i,i,i,i,/,/,/
O=C1CSc2ccc(C(=O)NCCC3=CCCCC3)cc2N1,i,0.86,i,i,i,i,/,/,/
CCOc1cc(C(=O)O/N=C(\N)c2ccccn2)cc(OCC)c1OCC,i,-1.5,i,i,i,i,/,/,/
Cc1onc(-c2ccccc2)c1CNS(=O)(=O)c1cccc(Cl)c1,i,-9.8*,i,i,i,i,i,i,12%*
COCCNCC(O)CON=C1c2ccccc2-c2ccccc21 (centres undefined),i,-7*,55*,i,i,i,i,i,19%*
COc1ccc(CSC2=NCCN2)cc1Br,i,-2.3,i,i,i,i,/,/,/
Cc1ccc(-n2cc(CNCCn3nc(C)cc3C)c(-c3ccc(F)cc3)n2)cc1,i,-1.9,i,i,i,i,/,/,/
O=[N+]([O-])c1cccc(-c2cn3ccccc3n2)c1,i,0.58,i,i,i,i,/,/,/
COc1ccc(CCN(C)C(=O)c2oc3ccccc3c2C)cc1OC,i,-6.5*,i,i,i,i,i,i,61%*
CC(=O)Nc1ccc(N2CCOCC2)c(Cl)c1,i,1.5,i,i,i,i,/,/,/
CCOc1nc(C)cc(C)c1S(=O)(=O)c1ccc(Cl)cc1,i,-6.4*,i,i,i,i,i,i,i
SMILES,TRPC6 activator,Kir21 inh,TRPC4 act,TRPC4 PAM,TRPC6 inhibitor,TRPC4 inh,hERG inh,KCNK9 inh,Kir2-1 patch inh
CN1CCc2c(n(CC(O)CNCc3ccccc3)c3ccccc23)C1=O (centres undefined),i,-6*,i,i,i,i,i,31%*,i
O=C(COC(=O)CCC(=O)c1ccc(Cl)cc1)NC1CC1,i,0.64,i,i,i,i,/,/,/
O=C(NCCNc1ccnc2cc(Cl)ccc12)c1ccccc1F,i,-1.9,i,i,i,i,/,/,/
CCOC(=O)C1CCN(C(=S)NC(=O)c2cccs2)CC1,i,0.53,i,i,i,i,/,/,/
COc1cccc(CN2CCCC(C(=O)c3ccc4c(c3)OCO4)C2)c1O (centres undefined),i,-0.65,i,i,i,i,/,/,/
COc1ccc(CNC/C=C/c2ccccc2)cc1,i,-12*,i,i,i,i,i,i,78%*
N#CCSc1nnc2sc3ccccc3n12,i,-1.1,i,i,i,i,/,/,/
CCC(C)NCCOCCOc1ccccc1-c1ccccc1 (centres undefined),i,-6.2*,i,i,i,-7*,i,i,35%*
CC1CC(O)(CC(O)(c2ccccc2)c2ccccc2)C(C)CN1C (centres undefined),i,0.96,i,i,i,i,/,/,/
CCCCCCSC1=C(C#N)C(c2ccc(C)o2)CC(=O)N1 (centres undefined),i,-6*,i,i,i,i,i,i,i
COc1ccc(Cl)c(N2CCN(CCCNC(=O)Nc3ccc(C)cc3)CC2)c1,i,-6.3*,i,i,i,i,70%*,i,4.8%*
Cc1[nH]n(-c2ccccc2)c(=O)c1N=Nc1nccs1,i,-0.25,i,i,i,i,/,/,/
COc1ccccc1/C=C/C1=NC(=C\C=C/c2ccccc2)/C(=O)O1,i,-3.2,i,i,i,i,/,/,/
COc1ccc(-n2cc(CN3CCC(OC)CC3)c(-c3cccc(F)c3)n2)cc1,i,-0.69,i,i,i,i,/,/,/
COc1ccc(CN2CCCC(C(=O)c3ccc4c(c3)OCO4)C2)c(F)c1 (centres undefined),i,-6.4*,i,i,i,i,46%*,i,23%*
CCN(Cc1ccc(C#CCCO)cc1)CC1CCCN(CCc2cccc(F)c2)C1 (centres undefined),i,-6.7*,i,i,i,i,55%*,i,14%*
